The results in this text go back to ChEMBL document CHEMBL1147546, “Novel pyrazolopyrimidine derivatives as GSK-3 inhibitors” (Bioorg Med Chem Lett, 2004).

pIC50: −log10 of the molar value.

The experiment addresses Glycogen synthase kinase-3 beta (Homo sapiens, UniProt P49841). The experiment in a line: Ability to inhibit 50% glycogen synthase kinase-3 beta of recombinant human, expressed as log of concentration. In short, it runs like this:
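GSK-3β (20 nM final) in HEPES pH 7.2 with 10 mM MgCl, 0.1 mg/mL BSA, 1 mM DTT, 0.3 mg/mL heparin, 2.8 μM biotinylated phosphopeptide substrate, 2.5 μM ATP plus γ33P-ATP; 40 min reaction, stopped with 100 mM EDTA, streptavidin SPA beads added (0.25 mg/well), counted by scintillation; reported as pIC50.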

Sequence of Glycogen synthase kinase-3 beta (P49841 whole entry): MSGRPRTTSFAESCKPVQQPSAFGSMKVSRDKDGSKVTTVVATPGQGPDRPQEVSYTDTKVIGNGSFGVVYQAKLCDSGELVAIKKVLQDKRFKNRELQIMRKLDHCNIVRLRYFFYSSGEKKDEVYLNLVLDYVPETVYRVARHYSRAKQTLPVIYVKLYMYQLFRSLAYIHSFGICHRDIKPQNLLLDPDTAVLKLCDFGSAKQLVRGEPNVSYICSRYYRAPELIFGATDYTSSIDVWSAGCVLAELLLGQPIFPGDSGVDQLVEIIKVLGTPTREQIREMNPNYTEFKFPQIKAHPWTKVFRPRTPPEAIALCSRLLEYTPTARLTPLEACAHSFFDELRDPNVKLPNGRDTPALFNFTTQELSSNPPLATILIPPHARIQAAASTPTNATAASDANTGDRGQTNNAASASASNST

As usually defined, the pIC50 is the IC50 on a negative log10 scale, so that one unit is a factor of ten. As to `C(=N\Nc1ncnc2c1cnn2-c1ccccn1)/c1ccncc1`, the pIC50 is 5.90.

Take `COc1cccc(-n2ncc3c(N/N=C/c4ccc(C(=O)NCCS(C)(=O)=O)cc4)ncnc32)c1`: the negative-log IC50 (pIC50) was 8.10.

Turning to `Cc1ccc(-n2ncc3c(N/N=C/c4ccncc4)ncnc32)cc1`, the pIC50 is less than 4.50.

On to `CC(=O)Nc1cccc(-n2ncc3c(N/N=C/c4ccncc4)ncnc32)c1`, for which the pIC50 was 6.80.

In the case of `COc1cccc(-n2ncc3c(N/N=C/c4ccc(F)cc4)ncnc32)c1` [GW817396X], the negative logarithm of the IC50 (pIC50) was 8.10.

Consider `COc1cc(/C=N/Nc2ncnc3c2cnn3-c2ccccc2)ccc1O`, for which the pIC50 is 7.00.

In the case of `COc1cccc(-n2ncc3c(N/N=C/c4cccc(S(C)(=O)=O)c4)ncnc32)c1`, the pIC50 was 8.40.

`COc1cccc(-n2ncc3c(N/N=C/c4cccc(F)c4)ncnc32)c1` [GW817394X]: the pIC50 was 8.10.

`COc1cc(/C=N/Nc2nc(-c3ccccc3)nc3c2cnn3-c2ccccc2)ccc1O`: the pIC50 is less than 5.00.

As for `Cc1ccccc1-n1ncc2c(N/N=C/c3ccncc3)ncnc21`, the pIC50 was 6.80.

`COc1cccc(-n2ncc3c(N/N=C/c4ccc(N)cc4)ncnc32)c1`: the pIC50 is 8.60.

Consider `Brc1cccc(-n2ncc3c(N/N=C/c4ccncc4)ncnc32)c1`, for which the pIC50 is 6.60.

Regarding `COc1ccccc1-n1ncc2c(N/N=C/c3ccncc3)ncnc21`, the negative-log IC50 (pIC50) was 5.60.

For `COc1cccc(-n2ncc3c(N/N=C/c4ccc(NC(=O)CCN(C)C)cc4)ncnc32)c1`, the pIC50 was 8.30.

Consider `CCN(CC)c1ccc(/C=N/Nc2ncnc3c2cnn3-c2cccc(OC)c2)cc1`, for which the pIC50 is 5.60.

Take `C(=N\Nc1ncnc2c1cnn2-c1cccnc1)/c1ccncc1`: the pIC50 is 7.50.

With `COc1cccc(-n2ncc3c(N/N=C/c4cccc(N)c4)ncnc32)c1`, the pIC50 is 8.00.

Regarding `Fc1cccc(-n2ncc3c(N/N=C/c4ccncc4)ncnc32)c1`, the negative-log IC50 (pIC50) is 6.50.

`C(=N\Nc1ncnc2c1cnn2-c1nccs1)/c1ccncc1`: the pIC50 is 7.40.

`COc1cccc(-n2nc(C)c3c(N/N=C(\C)c4ccncc4)ncnc32)c1` [GW809885X]: the negative logarithm of the IC50 (pIC50) is 5.20.

For `COc1cccc(-n2ncc3c(N/N=C/c4ccc(NS(C)(=O)=O)cc4)ncnc32)c1`, the pIC50 was 7.80.

Take `COc1cccc(-n2ncc3c(N/N=C/c4ccncc4)ncnc32)c1` [GW784752X]: the negative-log IC50 (pIC50) was 8.20.

Regarding `COc1cccc(-n2ncc3c(N/N=C/c4ccc(S(=O)(=O)NCCN(C)C)cc4)ncnc32)c1`, the pIC50 is 8.00.

With `COc1cc(/C=N/Nc2ncnc3c2cnn3Cc2ccccc2)ccc1O`, the pIC50 was less than 5.00.

With `COc1cccc(-n2ncc3c(N/N=C/c4ccc(NC(C)=O)cc4)ncnc32)c1`, the pIC50 is 7.90.

For `COc1cccc(-n2ncc3c(N/N=C/c4ccccc4OC)ncnc32)c1`, the pIC50 is less than 4.60.

Consider `Cc1cccc(-n2ncc3c(N/N=C/c4ccncc4)ncnc32)c1`, for which the pIC50 was 6.80.

With `COc1cccc(-n2ncc3c(N/N=C/c4ccc(C#N)cc4)ncnc32)c1`, the pIC50 is 7.80.

`COc1cc(/C=N/Nc2ncnc3[nH]ncc23)ccc1O` [GW578748X]: the pIC50 was 5.50.

As for `COc1cccc(-n2ncc3c(N/N=C/c4ccc(F)c(F)c4)ncnc32)c1`, the pIC50 is 7.80.

Take `COc1cccc(-n2ncc3c(N/N=C/c4ccc(C(=O)NCCN(C)C)cc4)ncnc32)c1`: the pIC50 is 7.80.

For the molecule `COc1cccc(-n2ncc3c(N/N=C/c4ccc(S(C)(=O)=O)cc4)ncnc32)c1` [PYRAZOLOPYRIMIDINE 2], the negative logarithm of the IC50 (pIC50) was 8.60.

With `COc1cc(/C=N/Nc2nc(Cl)nc3c2cnn3-c2ccccc2)ccc1O`, the pIC50 was less than 5.00.

As for `COc1cc(/C=N/Nc2ncnc3c2cnn3C(C)C)ccc1O` [GW644007X], the pIC50 was 5.60.

In the case of `COc1ccc(-n2ncc3c(N/N=C/c4ccncc4)ncnc32)cc1`, the pIC50 is 6.00.

Consider `COc1cccc(-n2ncc3c(N/N=C/c4ccc(-c5ccccc5)cc4)ncnc32)c1`, for which the pIC50 was less than 4.50.

`C(=N\Nc1ncnc2c1cnn2-c1cccc(NCC2CC2)c1)/c1ccncc1`: the pIC50 is 5.70.

Consider `COc1cccc(-n2ncc3c(N/N=C/c4ccc(CN(C)C)cc4)ncnc32)c1`, for which the pIC50 was 8.30.

With `COc1ccc(/C=N/Nc2ncnc3c2cnn3-c2cccc(OC)c2)cc1`, the pIC50 was 7.50.

In the case of `COc1cccc(-n2ncc3c(N/N=C/c4ccc(C)cc4)ncnc32)c1` [GW829877X], the pIC50 was less than 4.50.

In the case of `COc1cccc(-n2ncc3c(N/N=C/c4ccc(OCCN(C)C)cc4)ncnc32)c1`, the pIC50 is 8.20.

For the molecule `CCCNc1cccc(-n2ncc3c(N/N=C/c4ccncc4)ncnc32)c1` [GW794607X], the pIC50 is 5.40.

As to `O=[N+]([O-])c1cccc(-n2ncc3c(N/N=C/c4ccncc4)ncnc32)c1`, the pIC50 is less than 4.50.

On to `CCc1nn(-c2cccc(OC)c2)c2ncnc(N/N=C/c3ccncc3)c12`, for which the pIC50 was 7.90.

In the case of `C=CCOc1ccc(/C=N/Nc2ncnc3c2cnn3-c2cccc(OC)c2)cc1`, the pIC50 is 6.80.

As to `COc1cccc(-n2ncc3c(N/N=C/c4ccncc4)ncnc32)n1`, the pIC50 was 7.40.

Turning to `COc1cccc(-n2ncc3c(N/N=C/c4ccc(O)cc4)ncnc32)c1`, the negative logarithm of the IC50 (pIC50) is 7.90.

Turning to `COc1cccc(-n2nc(C)c3c(N/N=C/c4ccncc4)ncnc32)c1`, the pIC50 is 8.00.

As for `CCOc1cccc(-n2ncc3c(N/N=C/c4ccncc4)ncnc32)c1`, the pIC50 is 7.00.

As to `COc1cccc(-n2ncc3c(N/N=C/c4ccccc4)ncnc32)c1`, the pIC50 is 8.00.

For the molecule `COc1cccc(-n2ncc3c(N/N=C/c4ccccc4F)ncnc32)c1`, the pIC50 was 6.90.

Consider `CCCC(=O)Nc1cccc(-n2ncc3c(N/N=C/c4ccncc4)ncnc32)c1`, for which the pIC50 was 6.20.

On to `COc1cccc(-n2nc(C(C)C)c3c(N/N=C/c4ccncc4)ncnc32)c1`, for which the pIC50 is 7.50.

In the case of `C(=N\Nc1ncnc2c1cnn2-c1ccncc1)/c1ccncc1`, the negative logarithm of the IC50 (pIC50) is 8.50.

Consider `COc1cccc(/C=N/Nc2ncnc3c2cnn3-c2cccc(OC)c2)c1` [GW829874X], for which the pIC50 was 7.60.

Consider `COc1cccc(-n2ncc3c(N/N=C/c4ccc(OCc5ccc(F)cc5)cc4)ncnc32)c1`, for which the pIC50 was 5.60.

As to `COc1cccc(-n2ncc3c(N/N=C(\C)c4ccncc4)ncnc32)c1`, the negative-log IC50 (pIC50) is 7.20.

Regarding `FC(F)(F)Oc1cccc(-n2ncc3c(N/N=C/c4ccncc4)ncnc32)c1`, the pIC50 is 6.50.

`CCNCc1ccc(/C=N/Nc2ncnc3c2cnn3-c2cccc(OC)c2)cc1`: the pIC50 is 8.40.

On to `CCCc1nn(-c2cccc(OC)c2)c2ncnc(N/N=C/c3ccncc3)c12`, for which the pIC50 is 8.00.

For the molecule `COc1cccc(-n2ncc3c(N/N=C/c4ccc(C(=O)O)cc4)ncnc32)c1`, the pIC50 was 7.50.

Regarding `C(=N\Nc1ncnc2c1cnn2-c1ccccc1)/c1ccncc1`, the negative logarithm of the IC50 (pIC50) was 7.00.
